Data on 21 molecules can be found in ChEMBL document CHEMBL1149785, “Synthesis and biological evaluation of helicid analogues as novel acetylcholinesterase inhibitors” (Eur J Med Chem, 2008).

Active and inactive are the calls of the source. The calls are words filed in the database; no cut-off is given here.

In assay [1] the target is Acetylcholinesterase (Electrophorus electricus) (UniProt O42275). Description: Inhibition of Electrophorus electricus AChE upto 500 uM by Ellman's method. The gist of the method:
(§1)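 Modified Ellman assay with acetylthiocholine (AChE) or butyrylthiocholine (BuChE) as substrate, from 0.075 M stock solutions, and DTNB from a 0.01 M stock, in phosphate buffer. Enzyme, DTNB and test compound were pre-incubated for 15 min at 37 °C, then substrate was added. Absorbance was read at 412 nm for 1 min. Five concentrations, normally 10^-4 to 10^-9 M, each in triplicate.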

Assay [2] concerns the target Cholinesterase (Equus caballus) (UniProt P81908). In words: Inhibition of horse serum BuChE upto 500 uM by Ellman's method. The gist of the method: as §1
Assay [3] addresses 4-aminobutyrate aminotransferase, mitochondrial (Homo sapiens, UniProt P80404). Description: Inhibition of GABA transaminase.
A further assay has as its target Acetylcholinesterase (Electrophorus electricus, UniProt O42275). In words: Inhibition of Electrophorus electricus AChE by Ellman's method.
The next assay addresses Cholinesterase (Equus caballus, UniProt P81908). In words: Inhibition of horse serum BuChE by Ellman's method.

Cholinesterase, sequence (P81908 whole entry): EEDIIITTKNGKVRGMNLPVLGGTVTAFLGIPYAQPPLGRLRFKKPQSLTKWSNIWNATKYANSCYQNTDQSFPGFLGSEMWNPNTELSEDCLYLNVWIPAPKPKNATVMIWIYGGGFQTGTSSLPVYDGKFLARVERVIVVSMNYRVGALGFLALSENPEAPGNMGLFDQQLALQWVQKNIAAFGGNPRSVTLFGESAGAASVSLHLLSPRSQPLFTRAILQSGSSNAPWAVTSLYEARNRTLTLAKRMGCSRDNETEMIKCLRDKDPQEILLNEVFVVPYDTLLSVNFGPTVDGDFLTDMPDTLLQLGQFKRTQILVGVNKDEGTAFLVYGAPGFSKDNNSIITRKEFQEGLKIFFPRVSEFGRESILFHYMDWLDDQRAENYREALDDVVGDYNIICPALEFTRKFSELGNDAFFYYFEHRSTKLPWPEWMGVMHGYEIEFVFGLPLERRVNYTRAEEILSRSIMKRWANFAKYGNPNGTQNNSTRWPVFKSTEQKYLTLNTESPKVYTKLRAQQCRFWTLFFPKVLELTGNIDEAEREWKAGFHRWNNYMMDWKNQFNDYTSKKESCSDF
Cholinesterase (Equus caballus), sequence (P81908 whole entry): as above
Acetylcholinesterase (Electrophorus electricus), sequence (O42275 24-633 limits assumed): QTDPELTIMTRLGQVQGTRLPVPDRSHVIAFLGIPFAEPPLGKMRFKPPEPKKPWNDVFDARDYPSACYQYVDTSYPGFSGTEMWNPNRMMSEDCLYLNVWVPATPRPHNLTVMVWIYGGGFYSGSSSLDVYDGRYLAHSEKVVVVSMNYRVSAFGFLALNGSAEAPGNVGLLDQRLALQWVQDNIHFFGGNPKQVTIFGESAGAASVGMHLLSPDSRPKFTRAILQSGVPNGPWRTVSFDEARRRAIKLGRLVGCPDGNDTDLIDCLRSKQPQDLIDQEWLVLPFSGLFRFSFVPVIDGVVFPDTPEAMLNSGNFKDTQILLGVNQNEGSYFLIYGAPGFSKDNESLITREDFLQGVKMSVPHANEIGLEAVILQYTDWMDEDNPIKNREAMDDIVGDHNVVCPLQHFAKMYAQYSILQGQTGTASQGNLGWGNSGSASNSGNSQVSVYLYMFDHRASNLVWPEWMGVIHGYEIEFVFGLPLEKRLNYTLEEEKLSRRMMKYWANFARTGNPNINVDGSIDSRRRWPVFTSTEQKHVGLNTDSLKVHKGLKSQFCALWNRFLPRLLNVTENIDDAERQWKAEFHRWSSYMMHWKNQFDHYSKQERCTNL
Acetylcholinesterase, sequence (O42275 whole entry): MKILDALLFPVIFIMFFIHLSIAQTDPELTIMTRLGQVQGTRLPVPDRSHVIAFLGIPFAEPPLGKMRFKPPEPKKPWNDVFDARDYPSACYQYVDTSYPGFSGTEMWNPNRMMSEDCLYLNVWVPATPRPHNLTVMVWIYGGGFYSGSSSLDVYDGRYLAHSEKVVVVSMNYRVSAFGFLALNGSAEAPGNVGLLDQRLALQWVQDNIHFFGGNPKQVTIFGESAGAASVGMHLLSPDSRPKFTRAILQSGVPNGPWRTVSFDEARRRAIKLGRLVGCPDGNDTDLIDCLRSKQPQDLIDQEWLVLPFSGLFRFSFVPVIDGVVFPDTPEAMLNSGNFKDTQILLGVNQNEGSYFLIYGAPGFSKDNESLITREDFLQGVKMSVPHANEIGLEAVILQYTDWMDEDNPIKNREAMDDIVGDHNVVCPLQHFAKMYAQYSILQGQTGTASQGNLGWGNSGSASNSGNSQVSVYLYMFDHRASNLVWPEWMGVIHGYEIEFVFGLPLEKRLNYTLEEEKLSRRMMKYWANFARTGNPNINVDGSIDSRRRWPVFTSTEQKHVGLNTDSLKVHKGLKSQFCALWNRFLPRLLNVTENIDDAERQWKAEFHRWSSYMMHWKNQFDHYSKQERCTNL
4-aminobutyrate aminotransferase, mitochondrial, sequence (P80404 whole entry): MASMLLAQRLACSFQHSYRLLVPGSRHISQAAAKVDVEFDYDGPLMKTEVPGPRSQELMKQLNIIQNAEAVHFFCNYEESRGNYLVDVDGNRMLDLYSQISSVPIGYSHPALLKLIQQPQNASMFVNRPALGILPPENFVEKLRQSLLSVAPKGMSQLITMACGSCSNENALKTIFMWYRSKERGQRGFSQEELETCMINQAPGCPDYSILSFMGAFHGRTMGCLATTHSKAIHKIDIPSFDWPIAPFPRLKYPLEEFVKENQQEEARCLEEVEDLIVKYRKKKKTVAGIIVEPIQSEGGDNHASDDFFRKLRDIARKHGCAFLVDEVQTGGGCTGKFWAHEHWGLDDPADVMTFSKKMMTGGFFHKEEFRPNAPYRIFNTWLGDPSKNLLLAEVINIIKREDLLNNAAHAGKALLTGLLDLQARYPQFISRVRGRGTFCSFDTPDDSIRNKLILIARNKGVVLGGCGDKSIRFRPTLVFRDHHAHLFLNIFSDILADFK

Regarding `CC(=O)OC[C@H]1O[C@@H](O[C@H]2[C@H](OC(C)=O)[C@@H](OC(C)=O)[C@H](Oc3ccc(C=O)cc3)O[C@@H]2COC(C)=O)[C@H](OC(C)=O)[C@@H](OC(C)=O)[C@H]1OC(C)=O`, the result in assay [1] and in assay [2] was inactive.

With `O=Cc1ccc(O)cc1` [4-HYDROXYBENZALDEHYDE], the midpoint of inhibition in assay [3], the IC50, lay at 33.6 µM.

Regarding `CC(=O)OC[C@H]1O[C@@H](Oc2ccc(C=O)cc2)[C@H](OC(C)=O)[C@@H](OC(C)=O)[C@H]1OC(C)=O`, the outcome in assay [2] was inactive. The molecule further showed an IC50 against Acetylcholinesterase of 45.4 µM.

Take `CC(=O)OC[C@H]1O[C@@H](Oc2ccc(/C=N/NC(N)=O)cc2)[C@H](OC(C)=O)[C@@H](OC(C)=O)[C@@H]1OC(C)=O`: the outcome in assay [2] was inactive. Further, at Acetylcholinesterase, 143 µM corresponded to half-maximal inhibition (IC50).

As for `NC(=O)N/N=C/c1ccc(O[C@@H]2O[C@H](CO)[C@@H](O)[C@H](O)[C@H]2O)cc1`, the outcome in assay [2] was inactive. At Acetylcholinesterase, this molecule came in with an IC50 of 121 µM.

Turning to `O=Cc1ccc(O[C@@H]2O[C@H](CO)[C@@H](O)[C@H](O)[C@H]2O)cc1`, in assay [2], the outcome was inactive. At Acetylcholinesterase, this molecule registered an IC50 of 0.45 µM and a Ki of 0.73 µM.

For `CO/N=C\c1ccc(O[C@@H]2OC[C@@H](OC(=O)c3ccccc3)[C@@H](OC(=O)c3ccccc3)[C@H]2OC(=O)c2ccccc2)cc1`, the IC50 on Cholinesterase was 45.8 µM; on Acetylcholinesterase it was 3.08 µM.

With `O=Cc1ccc(O[C@@H]2OC[C@@H](OC(=O)c3ccccc3)[C@@H](OC(=O)c3ccccc3)[C@H]2OC(=O)c2ccccc2)cc1`, the IC50 against Cholinesterase came to 64.3 µM; against Acetylcholinesterase, 14 µM.

As for `NC(=O)N/N=C/c1ccc(O[C@@H]2OC[C@@H](OC(=O)c3ccccc3)[C@@H](OC(=O)c3ccccc3)[C@H]2OC(=O)c2ccccc2)cc1`, the concentration for half-maximal inhibition (IC50) against Cholinesterase is 48.7 µM; against Acetylcholinesterase, 7.07 µM.

Turning to `O=Cc1ccc(O[C@@H]2O[C@H](CO)[C@@H](O)[C@@H](O)[C@H]2O)cc1`, the result in assay [1] and in assay [2] was inactive.

Consider `OC[C@H]1O[C@@H](Oc2ccc(/C=N/O)cc2)[C@H](O)[C@@H](O)[C@@H]1O`, for which, in assay [2], the outcome was inactive.

As for `O=Cc1ccc(O[C@@H]2OC[C@@H](O)[C@@H](O)[C@H]2O)cc1`, the result in assay [2] was inactive. Also, on Acetylcholinesterase, 0.2 µM corresponded to half-maximal inhibition (IC50) and the Ki came to 0.51 µM.

In the case of `NC(=S)N/N=C/c1ccc(O[C@@H]2O[C@H](CO)[C@@H](O)[C@H](O)[C@H]2O)cc1`, in assay [2], the result was inactive. On Acetylcholinesterase, this molecule came in with an IC50 of 22.9 µM.

Take `CC(=O)OC[C@H]1O[C@@H](Oc2ccc(C=O)cc2)[C@H](OC(C)=O)[C@H](OC(C)=O)[C@@H]1OC(C)=O`: the outcome in assay [1] and in assay [2] was inactive.

Consider `NC(=S)N/N=C/c1ccc(O[C@@H]2OC[C@@H](OC(=O)c3ccccc3)[C@@H](OC(=O)c3ccccc3)[C@H]2OC(=O)c2ccccc2)cc1`, for which the IC50 came to 71.8 µM at Cholinesterase and 46.4 µM on Acetylcholinesterase.

In the case of `CC(=O)OC[C@H]1O[C@@H](Oc2ccc(C=O)cc2)[C@H](OC(C)=O)[C@@H](OC(C)=O)[C@@H]1OC(C)=O`, in assay [2], the result was inactive. This molecule also registered an IC50 against Acetylcholinesterase of 1.5 µM.

For the molecule `CO/N=C\c1ccc(O[C@@H]2O[C@H](CO)[C@@H](O)[C@H](O)[C@H]2O)cc1`, the result in assay [2] was inactive. Besides, on Acetylcholinesterase, the IC50 was 0.49 µM and affinity was put at a Ki of 0.13 µM.

Consider `O=Cc1ccc(O[C@@H]2OC[C@@H](OC(=O)c3ccccc3)[C@H](OC(=O)c3ccccc3)[C@H]2OC(=O)c2ccccc2)cc1`, for which, in assay [2], the result was inactive. At Acetylcholinesterase, it took 35 µM to reach half-maximal inhibition (IC50).

As to `CC(=O)OC[C@H]1O[C@@H](Oc2ccc(/C=N/NC(N)=S)cc2)[C@H](OC(C)=O)[C@@H](OC(C)=O)[C@@H]1OC(C)=O`, the result in assay [2] was inactive. On Acetylcholinesterase, this molecule displayed an IC50 of 21.5 µM.

Turning to `CC(=O)OC[C@H]1O[C@@H](Oc2ccc(/C=N/O)cc2)[C@H](OC(C)=O)[C@@H](OC(C)=O)[C@@H]1OC(C)=O`, the result in assay [2] was inactive.

As for `CO/N=C\c1ccc(O[C@@H]2O[C@H](COC(C)=O)[C@@H](OC(C)=O)[C@H](OC(C)=O)[C@H]2OC(C)=O)cc1`, in assay [2], the result was inactive. The IC50 against Acetylcholinesterase amounted to 15.1 µM.
